Measured values collected from several papers.
Protocols differ between the studies behind these lines.
FLT3 K663Q: Receptor-type tyrosine-protein kinase FLT3 (FLT3, Homo sapiens, UniProt P36888, K663Q)
FLT3 D835Y: Receptor-type tyrosine-protein kinase FLT3 (FLT3, Homo sapiens, UniProt P36888, D835Y)
FLT3: Receptor-type tyrosine-protein kinase FLT3 (FLT3, Homo sapiens, UniProt P36888)
FLT3 autoinhibited: Receptor-type tyrosine-protein kinase FLT3, autoinhibited (FLT3, Homo sapiens, UniProt P36888)
FLT3 D835V: Receptor-type tyrosine-protein kinase FLT3 (FLT3, Homo sapiens, UniProt P36888, D835V)
FLT3 D835H: Receptor-type tyrosine-protein kinase FLT3 (FLT3, Homo sapiens, UniProt P36888, D835H)
FLT3 R834Q: Receptor-type tyrosine-protein kinase FLT3 (FLT3, Homo sapiens, UniProt P36888, R834Q)
FLT3 N841I: Receptor-type tyrosine-protein kinase FLT3 (FLT3, Homo sapiens, UniProt P36888, N841I)
FLT3 F691L/ITD: Receptor-type tyrosine-protein kinase FLT3 (FLT3, Homo sapiens, UniProt P36888, F691L/ITD)

SMILES | target | effect on | method | concentration | remaining binding [%]
NS(=O)(=O)c1cc(NC(=O)C2(c3ccccc3Cl)CC2)ccc1Oc1cccc(Cl)c1 | FLT3 K663Q | cell-free assay | competition with immobilised ligand | 1 µM | 100
O=C(c1ccc(Nc2nccc(-c3cc4ccccc4s3)n2)cc1)N1CCC(N2CCCC2)CC1 | FLT3 D835Y | binding | competition with immobilised ligand | 1 µM | 28
CNC(=O)[C@@H]1CC[C@@H](n2c(-c3ccc4cnccc4c3)nc3ccc(C(=O)NCc4cccc(C(N)=O)c4)cc32)C1 | FLT3 | binding | competition with immobilised ligand | 1 µM | 100
CCN1CCN(Cc2ccc(C(=O)Nc3ccc(C)c(Oc4ccc5c(c4)CC(=O)N5)c3)cc2C(F)(F)F)CC1 | FLT3 autoinhibited | binding | competition with immobilised ligand | 1 µM | 100
C[C@H]1CCN(c2nccc(-c3cnn4ncccc34)n2)C1 | FLT3 | binding |  | 1 µM | 81
O=C(c1ccc(Nc2ncc(Cl)c(-c3ccc(Cl)s3)n2)cc1)N1CCC(N2CCCC2)CC1 | FLT3 | binding | competition with immobilised ligand | 1 µM | 10
O=C(Nc1c[nH]nc1C(=O)NC1CCNCC1)c1cc(F)cc(F)c1 | FLT3 autoinhibited | binding | competition with immobilised ligand | 1 µM | 85
O=C(Nc1ccc(Oc2ccc(F)cc2)cc1)N1CCc2ncccc2[C@H]1c1ccc(F)cc1 | FLT3 autoinhibited | cell-free assay | competition with immobilised ligand | 1 µM | 100
Nc1ncc2c(n1)-c1c([nH]c3ccc(C#CC4CC4)cc13)CCCC2 | FLT3 K663Q | binding | competition with immobilised ligand | 1 µM | 77
C[C@@H](c1ccc(-n2cnc3c(N)ncnc32)cc1)N1CCc2nn(C)c(Cc3ccccc3)c2C1=O | FLT3 K663Q | binding | competition with immobilised ligand | 0.1 µM | 77
c1cnn2ncc(-c3ccnc(N4CCC45COC5)n3)c2c1 | FLT3 D835V | binding |  | 1 µM | 20
COc1cnc(Nc2cccc(S(N)(=O)=O)c2)nc1N1CCN(c2ccccc2)C(=O)C1 | FLT3 D835Y | binding | competition with immobilised ligand | 1 µM | 66
Cc1c(C(=O)O)cc(-c2ccc(C3CCNCC3)cc2)c2ccc(-c3ccc(C(F)(F)F)cc3)cc12 | FLT3 | binding | competition with immobilised ligand | 1 µM | 100
O=C(NCC1CCOCC1)c1n[nH]cc1NC(=O)c1c(F)cccc1F | FLT3 D835H | binding | competition with immobilised ligand | 1 µM | 98
CN(CCCC(F)(F)F)c1nccc(-c2cnn3ncccc23)n1 | FLT3 D835Y | binding |  | 1 µM | 76
C[C@@H]1CN(c2ccc3ncc(-c4ccc5[nH]nc(C6CC6)c5c4)n3n2)C[C@H](C)O1 | FLT3 | binding | competition with immobilised ligand | 50 nM | 31
N[C@@H]1CCN(c2nccc(-c3cnn4ncccc34)n2)C1 | FLT3 D835Y | binding |  | 1 µM | 97
O=C(NCc1ncc(C(F)(F)F)cc1Cl)c1ccc2c(c1)C1(CCS(=O)(=O)CC1)[C@H](C1CC1)N2S(=O)(=O)c1ccc(F)cc1 | FLT3 R834Q | cell-free assay | competition with immobilised ligand | 1 µM | 90
CC1CCCN1c1nccc(-c2cnn3ncccc23)n1 (stereo not shown) | FLT3 N841I | binding |  | 1 µM | 75

SMILES | target | effect on | method | concentration | remaining binding [%]
Cc1cnc(Nc2ccc(C(=O)N3CCC(N4CCCC4)CC3)cc2)nc1-c1cc2ccccc2s1 | FLT3 autoinhibited | binding | competition with immobilised ligand | 1 µM | 9.5
COc1ncc2cc3ccccc3nc2c1C#N | FLT3 R834Q | cell-free assay | competition with immobilised ligand | 5 µM | 92
CN1CCN(c2ccc(Nc3nccc(-c4ccccc4)n3)cc2C(F)(F)F)CC1 | FLT3 D835H | binding |  | 10 µM | 0.2
CN(C)C(=O)Cn1cc(-c2nc([C@@](C)(c3ccc(-c4cnc(N)nc4)cc3)C3CC3)no2)cn1 | FLT3 | cell-free assay | competition with immobilised ligand | 1 µM | 97
Cc1cnn2ncc(-c3ccnc(N(C)C)n3)c2c1 | FLT3 K663Q | binding |  | 1 µM | 100
COc1cnc(Nc2cccc(S(N)(=O)=O)c2)nc1N1CCN(c2ccccc2)CC1 | FLT3 N841I | binding | competition with immobilised ligand | 1 µM | 21
CN(C)c1ncc(F)c(-c2cnn3ncccc23)n1 | FLT3 autoinhibited | binding |  | 1 µM | 72
C=CC(=O)N1CCC(C(=O)NCC(=O)N2CCN(c3nc(-c4cnc(N)nc4C(F)F)nc(N4CCOCC4)n3)CC2)CC1 | FLT3 D835Y | binding | competition with immobilised ligand | 1 µM | 99
c1cncc(-c2cccc(Nc3nccc(NC4CCCCC4)n3)c2)c1 | FLT3 R834Q | binding | competition with immobilised ligand | 10 µM | 5.5
O=C(NCCCN1CCOCC1)c1ccc(Nc2nccc(-c3cc4ccccc4s3)n2)cc1 | FLT3 R834Q | binding | competition with immobilised ligand | 1 µM | 43
CC(=O)N1CCC(c2ccc(C(=O)NC(=N)N)cc2C(F)(F)F)CC1 | FLT3 K663Q | cell-free assay | competition with immobilised ligand | 1 µM | 100
O=C(NC1CCC1)c1ccc2nc(-c3cccc(NS(=O)(=O)NCCN4CCCCC4)c3)cn2c1 | FLT3 F691L/ITD | cell-free assay | competition with immobilised ligand | 10 µM | 80
COc1ccnn2ncc(-c3ccnc(N(C)C)n3)c12 | FLT3 D835V | binding |  | 1 µM | 81
Cc1nc(N2CC[C@@H](O)C2)ncc1-c1cc(C(F)(F)F)cc2[nH]ncc12 | FLT3 F691L/ITD | binding | competition with immobilised ligand | 1 µM | 69
O=C(c1ccc(Nc2ncc(Cl)c(-c3cc4ccccc4s3)n2)cc1)N1CCC(N2CCCC2)CC1 | FLT3 F691L/ITD | binding | competition with immobilised ligand | 1 µM | 2.7
CNC(=O)Nc1ccc2c(c1)[C@@]1(CC2)OC(=O)N(CC(=O)N(Cc2ccc(F)cc2)[C@@H](C)C(F)(F)F)C1=O | FLT3 D835V | cell-free assay | competition with immobilised ligand | 1 µM | 81
O=C(NCCCN1CCOCC1)c1ccc(Nc2ncc(Cl)c(-c3ccc(Cl)s3)n2)cc1 | FLT3 D835Y | binding | competition with immobilised ligand | 1 µM | 1.8
CN1CCN(c2ccc(Nc3nccc(-c4cccc([N+](=O)[O-])c4)n3)cc2C(F)(F)F)CC1 | FLT3 D835V | binding |  | 10 µM | 0
